Six compounds from ChEMBL document CHEMBL1131182, “Anti-AIDS agents. 34. Synthesis and structure-activity relationships of betulin derivatives as anti-HIV agents” (J Med Chem, 1998) can be followed below.

The test system of data set [1] is H9. The experiment in a line: Anti-HIV activity was measured in […] by MAGI assay. The class given is functional, cell-based. The settings on record: Homo sapiens. The method, boiled down:
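HeLa-CD4/β-gal cells were plated at 10 000/well in DMEM with G418 500 µg/mL and hygromycin 250 µg/mL for 1 day. They were then infected with virus dilutions in the presence of varying drug for 2 days at 37 °C. Cells were fixed (1% formaldehyde, 0.2% glutaraldehyde) and stained with X-gal 0.4 mg/mL. Blue cells were counted, and EC50 was taken as a 50% reduction in infected cells.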

Data set [2] concerns H9. The experiment in a line: Anti-HIV activity against acutely infected H9 lymphocytes. Activity expressed as concentration of compound able to suppress HIV replication by 50%. The class given is functional, cell-based. The settings on record: Homo sapiens. The method, boiled down: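 H9 cells (RPMI 1640, 10% FCS, L-glutamine, 37 °C, 5% CO2, log phase) infected 1 h with HIV-1 IIIB at MOI 0.1-0.01, washed and plated at 4 × 10^5 cells/mL with DMSO-dissolved samples (screen 100, 20, 4, 0.8 µg/mL final, further dilutions for actives). After 4 days, supernatant p24 was measured by antigen-capture ELISA against a standard curve. EC50 is 50% suppression of replication; at least two experiments averaged.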

Data set [3] relates to H9. As to the kind of experiment: Anti-HIV activity against acutely infected H9 lymphocytes. Activity expressed as concentration of compound toxic to 50% of mock-infected H9 cells. The settings on record: Homo sapiens. The class given is functional, cell-based. In short, it runs like this:
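Uninfected H9 cells were exposed to DMSO-dissolved samples (screen 100, 20, 4, 0.8 µg/mL final) for 4 days at 37 °C, 5% CO2. Remaining cells were counted with a counter against medium-only controls. IC50 is the concentration toxic to 50% of mock-infected cells; at least two experiments averaged.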

Data set [4] in a line: Therapeutic Index is the […] of the IC50 to that of EC50. The settings on record: human, H9 cells; read-out: TI. The class given is cell-based.

As to `Cc1cn([C@H]2C[C@H](N=[N+]=[N-])[C@@H](CO)O2)c(=O)[nH]c1=O` [ZIDOVUDINE], the EC50 (commonly the midpoint of the concentration-response curve) in data set [1] was 0.037 µM.
For the compound `C=C(COC(=O)CC1(CC(=O)O)CCCC1)[C@@H]1CC[C@]2(COC(=O)CC3(CC(=O)O)CCCC3)CC[C@]3(C)[C@H](CC[C@@H]4[C@@]5(C)CC[C@H](OC(=O)CC6(CC(=O)O)CCCC6)C(C)(C)[C@@H]5CC[C@]43C)[C@@H]12`, the response in data set [2] was half-maximal at 0.0054 µM (EC50). Further, in data set [3], the IC50 – broadly, the concentration at which inhibition is half-maximal – turned out to be 6.99 µM. The selectivity ratio in data set [4] is 1190.
The compound `C=C(C)[C@@H]1CC[C@]2(/C=N/O)CC[C@]3(C)[C@H](CC[C@@H]4[C@@]5(C)CC/C(=N\O)C(C)(C)[C@@H]5CC[C@]43C)[C@@H]12` [BETULIN-3,28-DIOXIME] had an EC50 in data set [2] of 1.07 µM. In data set [3], this compound had an IC50 of 5.47 µM. Further, the selectivity ratio in data set [4] worked out at 5.1.
On to `CC(C)[C@@H]1CC[C@]2(COC(=O)CCC(=O)O)CC[C@]3(C)[C@H](CC[C@@H]4[C@@]5(C)CC[C@H](OC(=O)CCC(=O)O)C(C)(C)[C@@H]5CC[C@]43C)[C@@H]12`, for which the EC50 in data set [2] came to 4.7 µM. In addition, the IC50 in data set [3] turned out to be 28.8 µM. Also, the selectivity ratio in data set [4] came out at 6.2.
The like results for `C=C(C)[C@@H]1CC[C@]2(COC(C)=O)CC[C@]3(C)[C@H](CC[C@@H]4[C@@]5(C)CC[C@H](OC(C)=O)C(C)(C)[C@@H]5CC[C@]43C)[C@@H]12` [BETULIN DIACETATE] were, in that order, above 190 µM, above 190 µM and below 1.
Turning to `C=C(COC(C)=O)[C@@H]1CC[C@]2(COC(C)=O)CC[C@]3(C)[C@H](CC[C@@H]4[C@@]5(C)CC[C@H](OC(C)=O)C(C)(C)[C@@H]5CC[C@]43C)[C@@H]12`, a half-maximal response in data set [2] (EC50) required 10.2 µM. In addition, in data set [3], the IC50 amounted to 25 µM. Besides, in data set [4], the selectivity ratio is 2.5.
